Source: PubChem BioAssay
Yeast growth inh: growth inhibitors of yeast BB579 in restrictive medium, primary screen, yeast lifespan-shortening project, S. cerevisiae | OD615, 48 h | inhibition, % at 10 µM | hit rate 0.51% among 140,000 | AID 804, 2007;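 active means inhibition above a set limit, 3 SD over the mean compound inhibition, cut at about 44% in these data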
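Material: Saccharomyces cerevisiae DeaD strain BB579, replicative lifespan model yeast; buffer or medium: CSMM-D restrictive synthetic medium containing dextrose (glucose); compound: 10 µM single dose, DMSO 0.25%; timing: 48 h compound exposure at 30 °C after 4 h preincubation; signal: turbidity as optical density at 615 nm; benchmarks: positive control amphotericin B 10 µg/mL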
Yeast lifespan up: compounds extending yeast replicative lifespan, primary screen, S. cerevisiae, OD615; S. cerevisiae growth with nicotinamide; deaD strain in restrictive glucose medium; inhibition of the nicotinamide effect, % at 10 µM; hit rate 0.68% among 130,000; AID 775, 2007;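 active means inhibition above a set limit, placed 3 SD over the median of all compounds, cut at about 26% in these data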;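 further: 0% = nicotinamide-treated wells and 100% = cells grown without nicotinamide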
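Assay system: DeaD-strain S. cerevisiae. Medium: CSMM-D glucose medium, restrictive. Reagent: nicotinamide, 1.5 mM, co-present with compound. Compound: 10 µM single point, 0.25% DMSO. Schedule: culture preincubation 4 h, compound exposure 48 h, both 30 °C. Detection: absorbance at 615 nm.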
RAM inhibit: inhibitors of the yeast RAM network, primary screen, dse1pr::URA3 reporter, 5-FOA selection | S. cerevisiae dse1pr::URA3 reporter, 5-FOA growth OD615, 2 d; analog-sensitive cbk1-as2 kinase mutant strain | inhibition, % at 50 µM | hit rate 1.8% among 190,000;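 active means inhibition above a set limit, 3 SD over mean compound inhibition, cut at about 8.4% in these data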;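 further: 0% = DMSO-only wells with no growth and 100% = 10 µM 1-NA-PP1 full growth; inhibition rescues growth on 5-FOA so higher OD means more RAM inhibition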
Measles CPE: compounds protecting cells from measles virus cytopathic effect, primary screen, measles RdRp inhibitor project, single point, MLSMR library, absorbance; AID 841, 2007; protection (pct of control), % at 4 µM; hit rate 1.5% among 140,000; Measles virus-infected cells, CPE protection; in the data active means protection mostly above about 24%, no sharp cut-off; inactive means mostly below about 26%
* marks the source's active call; other numbers are inactive results. Most compounds without a hit are left out; they make up all but 3.8% or so of the library.

Results for O=C(NN=C1CCCCCCC1)C(=O)NC1CCCCC1 ?
Yeast growth inh: -19; Yeast lifespan up: -2; RAM inhibit: 0; Measles CPE: 6

What do the screens show for `COc1ccc2c(c1)Cc1sc(NC(C)=O)nc1-2`?
Yeast growth inh: -41; Yeast lifespan up: -16; RAM inhibit: 2; Measles CPE: 38*

How did O=C(COC(=O)c1cccs1)NCc1ccc2c(c1)OCO2 do in these assays?
Yeast growth inh: -78; Yeast lifespan up: -13; RAM inhibit: 1; Measles CPE: 97*

How did COc1cc(NC(=S)NCCC(c2ccccc2)c2ccccc2)cc(OC)c1 do in these assays?
Yeast growth inh: 13; Yeast lifespan up: -4; RAM inhibit: 9.1*; Measles CPE: 15

What do the screens show for `Fc1cccc2sc(Nc3nnc(-c4ccco4)o3)nc12`?
Yeast growth inh: -46; Yeast lifespan up: 94*; RAM inhibit: 2; Measles CPE: 12

How did O=C(C(=O)N1CCCc2ccccc21)N1CCCc2ccccc21 do in these assays?
Yeast growth inh: -8; Yeast lifespan up: 1; RAM inhibit: 0; Measles CPE: 10

What do the screens show for `CCOC(=O)c1cc2c(n(-c3ccccc3)c1=O)CC(C)(C)CC2=O`?
Yeast growth inh: -20; Yeast lifespan up: -20; RAM inhibit: 1; Measles CPE: 3

What do the screens show for `COc1ccc(N2C(=O)[C@@H]3Cc4ccccc4CN3C2=O)cc1`?
Yeast growth inh: -1; Yeast lifespan up: -6; RAM inhibit: 1; Measles CPE: 32*

What do the screens show for `Cc1ccccc1N=Cc1cccc(O)c1O`?
Yeast growth inh: 97*; Yeast lifespan up: -11; RAM inhibit: 0; Measles CPE: 12

What do the screens show for `COC(=O)c1c(NC(C)=O)sc(Cc2ccccc2)c1C`?
Yeast growth inh: -27; Yeast lifespan up: -10; RAM inhibit: 6; Measles CPE: 15

What do the screens show for `O=C(CSCc1ccc(F)cc1)N1CCN(c2ccccc2)CC1`?
Yeast growth inh: -25; Yeast lifespan up: -16; RAM inhibit: -1; Measles CPE: 79*

How did Cc1ccc(NC(=O)C2CCCN(S(=O)(=O)c3cnc[nH]3)C2)c(Br)c1 (stereo not drawn) do in these assays?
Yeast growth inh: -50; Yeast lifespan up: -12; RAM inhibit: 4; Measles CPE: 29*

What do the screens show for `COc1ccc(CCNC(=O)c2cnn3c(C(F)F)cc(C)nc23)cc1OC`?
Yeast growth inh: 51*; Yeast lifespan up: 3; RAM inhibit: -1; Measles CPE: 3

How did O=C(CCc1ccccc1)Nc1cc(Cl)ccc1O do in these assays?
Yeast growth inh: -64; Yeast lifespan up: -16; RAM inhibit: 0; Measles CPE: 36*

Results for Clc1ccc(C2=Nn3c(nnc3-c3cccs3)SC2)cc1 ?
Yeast growth inh: 4; RAM inhibit: 3; Measles CPE: 11

How did Cc1ccc(NC(=O)c2oc3ccc(S(=O)(=O)N4CCOCC4)cc3c2C)c(C)c1 do in these assays?
RAM inhibit: 9.4*

What do the screens show for `O=c1c2cc(NC(=S)N3CCC(N4CCCCC4)CC3)ccc2nc2n1CCCCC2`?
RAM inhibit: 2

Results for O=C(NCCO)c1ccc(Oc2ccc(C(F)(F)F)cc2[N+](=O)[O-])cc1 ?
RAM inhibit: 1

How did COc1ccc(CN2CCC(CO)(Cc3cccc(C(F)(F)F)c3)CC2)cc1Cn1cccn1 do in these assays?
RAM inhibit: 3

What do the screens show for `O=C(O)c1nn2c(C(F)(F)F)cc(-c3cccs3)nc2c1Cl`?
Yeast growth inh: -5; Yeast lifespan up: 0; RAM inhibit: 1; Measles CPE: 13

Results for COc1ccccc1NC(=O)CCC(=O)OCc1ccc(Cl)cc1 ?
RAM inhibit: 0

How did Cc1csc(=N)n1CC(=O)N1CCc2ccccc21 do in these assays?
Yeast growth inh: -46; Yeast lifespan up: -7; RAM inhibit: 1; Measles CPE: 26*

What do the screens show for `COC(=O)/C(=C1/Oc2ccc(C)cc2S1)C(F)(F)F`?
Yeast growth inh: -45; Yeast lifespan up: 10; RAM inhibit: 1; Measles CPE: 23

How did Nc1c([N+](=O)[O-])cnnc1-c1ccccc1 do in these assays?
Yeast growth inh: -21; Yeast lifespan up: 3; RAM inhibit: 2; Measles CPE: 11

How did CCC(=O)NC(=S)NNC(=O)c1ccc(O)cc1 do in these assays?
RAM inhibit: 2

Results for Cc1cc(/C=N/n2cnnc2)c(C)n1-c1ccc(Cl)cc1 ?
Yeast growth inh: 2; Yeast lifespan up: 3; RAM inhibit: 2; Measles CPE: 8

Results for CS(=O)(=O)N1CCCC(C(=O)NCc2ccccc2Cl)C1 (stereo not drawn) ?
Yeast growth inh: -41; Yeast lifespan up: 3; RAM inhibit: 2; Measles CPE: 42*

Results for Cc1c(N=Nc2c(-c3ccc([N+](=O)[O-])cc3)[nH]n(C(N)=S)c2=O)cccc1[N+](=O)[O-] ?
RAM inhibit: 11*

What do the screens show for `Cc1ccc(CN2C3CCCC2CC(NC(=O)c2ccc(C)cc2)C3)cc1` (stereo not drawn)?
RAM inhibit: 0

What do the screens show for `Cc1ccc(OCc2n[nH]c(=S)n2N)cc1C`?
RAM inhibit: 3

Results for O=C(CSc1nnnn1-c1cccc2ccccc12)NC(C(=O)O)(c1ccccc1)c1ccccc1 ?
RAM inhibit: 8.8*

Results for CCn1c(SCc2nnc(-c3ccccc3)o2)nnc1-c1ccc(S(=O)(=O)N2CCCC2)cc1 ?
Yeast growth inh: -10; Yeast lifespan up: -4; RAM inhibit: 1; Measles CPE: 55*

How did CC1CC(=O)Nc2ccccc2N1S(=O)(=O)c1cccc(Cl)c1 (stereo not drawn) do in these assays?
Yeast growth inh: -28; Yeast lifespan up: -5; RAM inhibit: 0; Measles CPE: 39*

How did CCCCC[C@H](O)/C=C/[C@H]1C=CC(=O)[C@@H]1C/C=C\CCCC(=O)O do in these assays?
Yeast growth inh: -25; Yeast lifespan up: -2; RAM inhibit: 5; Measles CPE: 48

How did COc1ccc(-c2cc(=O)n(-c3nc4ccccc4[nH]3)[nH]2)cc1 do in these assays?
Yeast growth inh: 96*; Yeast lifespan up: -25; RAM inhibit: 1; Measles CPE: 5
